Results: publication PMC11795718 (Angewandte Chemie (International Ed. in English), 2024)

Legend:
[1] = system: 15‐LOX‐1 in RAW 264.7 cells; test: cell-based competition assay; set-up: species or system murine; details: for competition with BAM10 labelling, 10-fold competitor: 5 μM BAM10, competitor 10-fold (50 μM); for competition with BAM10 labelling, equimolar competitor: 5 μM BAM10, equimolar concentration of competitor
C. elegans = test: growth and imaging of BAM10-treated C. elegans; type: in vivo, Caenorhabditis elegans; details: 5 μM BAM10, competitor 50 μM, co-treated plates
purified 15‐LOX‐1 [2] = biological target: T1, purified 15‐LOX‐1 (Homo sapiens, UniProt P16050); test: fluorescence labeling of recombinant purified 15-LOX-1; type: binding; details: applied prior to the probe BAM10
T1 sequence (P16050 1-662): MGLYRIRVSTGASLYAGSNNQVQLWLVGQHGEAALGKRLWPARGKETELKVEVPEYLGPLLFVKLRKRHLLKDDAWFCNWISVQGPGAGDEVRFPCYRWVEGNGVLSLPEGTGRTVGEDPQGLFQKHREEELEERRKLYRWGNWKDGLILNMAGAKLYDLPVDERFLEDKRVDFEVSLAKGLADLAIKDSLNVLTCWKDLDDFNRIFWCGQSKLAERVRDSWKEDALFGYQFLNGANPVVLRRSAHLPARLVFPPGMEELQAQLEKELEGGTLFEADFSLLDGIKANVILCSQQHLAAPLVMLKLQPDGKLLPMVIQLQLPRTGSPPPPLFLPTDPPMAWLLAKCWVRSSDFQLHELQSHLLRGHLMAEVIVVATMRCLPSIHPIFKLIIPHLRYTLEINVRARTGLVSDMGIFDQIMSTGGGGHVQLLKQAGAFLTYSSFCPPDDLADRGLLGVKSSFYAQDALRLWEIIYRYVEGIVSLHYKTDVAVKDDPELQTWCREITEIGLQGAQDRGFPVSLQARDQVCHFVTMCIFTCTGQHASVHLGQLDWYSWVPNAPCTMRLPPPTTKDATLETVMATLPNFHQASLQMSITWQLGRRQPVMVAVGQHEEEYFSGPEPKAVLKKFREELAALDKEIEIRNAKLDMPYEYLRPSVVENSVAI
How it was run: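 Recombinant purified human 15‑LOX‑1 was incubated briefly with the fluorescent probe, then acetone‑precipitated, leaving excess probe in the supernatant; fluorescence of the labelled protein was read. For the dot‑blot, enzyme with or without pre‑incubation with a reference inhibitor was probe‑treated; controls lacked enzyme. Duplicates (n=2).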

purified 15‐LOX‐1 [3] = biological target: T1, purified 15‐LOX‐1; test: MS-based proteomics of covalent modification; type: binding; details: adduct after preincubation with purified 15-LOX-1
soybean LOX = soybean LOX inhibition; type: biochemical; details: selectivity
RAW 264.7 cells = test: imaging-based cell permeability and retention assay; set-up: species or system murine; details: live RAW 264.7 cells, timeframe of the experiment
How it was run: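 Live RAW 264.7 cells were treated in situ on the confocal microscope with the fluorescein‑tagged probe at room temperature. Images were recorded immediately and continuously to follow cellular uptake over time.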

h-15-LOX-1 = biological target: T2, h-15-LOX-1 (Homo sapiens, UniProt P16050); test: Michaelis-Menten / Lineweaver-Burk kinetics; type: biochemical
T2 sequence (P16050 1-662): T1 sequence (P16050 1-662)

Row | Compound | competition with BAM10 labelling, 10-fold competitor [1] | competition with BAM10 labelling, equimolar competitor [1] | competition with BAM10 fluorescence in the pharynx (C. elegans) | other results
1 | CCCCNC(=O)c1cc(-c2ccccc2)sc1N [ThioLox, reference compound] | decreased almost to background levels | not significant | reduced BAM10 fluorescence intensity | effect on BAM10 labeling of the enzyme (dot-blot) (purified 15‐LOX‐1 [2]): reduced labeling of the enzyme
2 | CC#CCC#CCCCC=NNc1ccccc1 [BAM3] | reduction of BAM10 fluorescence intensity | not significant | reduced BAM10 fluorescence intensity | mass increase of tryptic peptide [YTLEINVRAR] (amino acids 395–404) (purified 15‐LOX‐1 [3]): 230 Da; difference in inhibitory potency in favor of human 15-LOX-1 over soybean LOX (soybean LOX): 4 fold
3 | O=C1OC2(c3ccc(O)cc3Oc3cc(O)ccc32)c2ccccc21 [fluorescein] | – | – | – | cell permeability (RAW 264.7 cells): impermeable
4 | CC#CCC#CCCCC=O [BAM1] | – | – | – | type of inhibition (Lineweaver–Burk plots) (h-15-LOX-1): noncompetitive inhibition
